# What was measured:
# [1] = tested on: Candida albicans; assay: Antifungal activity against 10^5 CFU/mL Candida albicans MTCC 183 at 100 ug/ml after 48 hrs by disc diffusion technique; format: functional; details: MTCC 183, 48 h, read-out: IZ
# How it was run: (§1)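 Disc diffusion. Mueller-Hinton agar autoclaved 120 °C 30 min, poured 5 mm deep. Surface swabbed with 10⁵ CFU/mL suspension […]. 6.25 mm filter-paper discs soaked in compound in DMSO; DMSO-only disc as blank. Incubated 37 ± 1 °C, 24 h for bacteria or 48 h for fungi. Ciprofloxacin and ketoconazole discs as reference drugs. Inhibition zone measured in mm.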
# [2] = tested on: Candida albicans; assay: Antifungal activity against 10^5 CFU/mL Candida albicans MTCC 183 after 48 hrs by agar streak dilution method; format: functional; details: MTCC 183, 48 h
# How it was run: (§2)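 Agar streak dilution for fungi. Stock 100 µg/mL in DMSO; graded amounts were mixed into molten Sabouraud dextrose agar and poured at 4–5 mm depth. Serial dilutions ran over […]. About 10⁵ CFU/mL inoculum was applied, with incubation at 37 ± 1 °C for 48 h. MIC was read from the dilution series.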
# [3] = tested on: Aspergillus clavatus; assay: Antifungal activity against 10^5 CFU/mL Aspergillus clavatus MTCC 1323 at 100 ug/ml after 48 hrs by disc diffusion technique; format: functional; details: MTCC 1323, 48 h, read-out: IZ; how it was run: as §1
# [4] = tested on: Aspergillus niger; assay: Antifungal activity against 10^5 CFU/mL Aspergillus niger MTCC 282 after 48 hrs by agar streak dilution method; format: functional; details: MTCC 282, 48 h; how it was run: as §2
# [5] = tested on: Aspergillus fumigatus; assay: Antifungal activity against 10^5 CFU/mL Aspergillus fumigatus MTCC 343 at 100 ug/ml after 48 hrs by disc diffusion technique; format: functional; details: MTCC 343, 48 h, read-out: IZ; how it was run: as §1
# [6] = tested on: Aspergillus fumigatus; assay: Antifungal activity against 10^5 CFU/mL Aspergillus fumigatus MTCC 343 after 48 hrs by agar streak dilution method; format: functional; details: MTCC 343, 48 h; how it was run: as §2
# [7] = tested on: Aspergillus clavatus; assay: Antifungal activity against 10^5 CFU/mL Aspergillus clavatus MTCC 1323 after 48 hrs by agar streak dilution method; format: functional; details: MTCC 1323, 48 h; how it was run: as §2
# [8] = tested on: Aspergillus niger; assay: Antifungal activity against 10^5 CFU/mL Aspergillus niger MTCC 282 at 100 ug/ml after 48 hrs by disc diffusion technique; format: functional; details: MTCC 282, 48 h, read-out: IZ; how it was run: as §1
# [9] = tested on: Klebsiella pneumoniae; assay: Antibacterial activity against 10^5 CFU/mL Klebsiella pneumoniae MTCC 109 after 24 hrs by agar streak dilution method; format: functional; details: MTCC 109, 24 h
# How it was run: (§3)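 Agar streak dilution. Stock 100 µg/mL in DMSO; graded amounts were mixed into molten nutrient agar and poured at 4–5 mm depth. Plates carried serial dilutions over […]. About 10⁵ CFU/mL of each bacterium was applied, and plates were incubated at 37 ± 1 °C for 24 h. MIC was read from the dilution series.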
# [10] = tested on: Salmonella typhi; assay: Antibacterial activity against 10^5 CFU/mL Salmonella typhi MTCC 733 after 24 hrs by disc diffusion technique; format: functional, Salmonella enterica subsp. enterica serovar Typhi; how it was run: as §1
# [11] = tested on: Klebsiella pneumoniae; assay: Antibacterial activity against 10^5 CFU/mL Klebsiella pneumoniae MTCC 109 after 24 hrs by disc diffusion technique; format: functional
# How it was run: (§4)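 Disc diffusion on Mueller–Hinton agar poured 5 mm deep. The surface was swabbed with a 10⁵ CFU/mL […] suspension. Filter-paper discs 6.25 mm in diameter were soaked in compound in DMSO and placed on the agar. Plates were incubated 24 h at 37 ± 1 °C, and the inhibition zone was measured in mm. A DMSO disc served as blank.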
# [12] = tested on: Proteus vulgaris; assay: Antibacterial activity against 10^5 CFU/mL Proteus vulgaris MTCC 1771 after 24 hrs by disc diffusion technique; format: functional; how it was run: as §4
# [13] = tested on: Salmonella typhi; assay: Antibacterial activity against 10^5 CFU/mL Salmonella typhi MTCC 733 after 24 hrs by agar streak dilution method; format: functional, Salmonella enterica subsp. enterica serovar Typhi; details: Salmonella enterica, MTCC 733, 24 h
# [14] = tested on: Proteus vulgaris; assay: Antibacterial activity against 10^5 CFU/mL Proteus vulgaris MTCC 1771 after 24 hrs by agar streak dilution method; format: functional; details: MTCC 1771, 24 h; how it was run: as §3
# [15] = tested on: Escherichia coli; assay: Antibacterial activity against 10^5 CFU/mL Escherichia coli MTCC 739 after 24 hrs by agar streak dilution method; format: functional; details: MTCC 739, 24 h; how it was run: as §3
# [16] = tested on: Pseudomonas aeruginosa; assay: Antibacterial activity against 10^5 CFU/mL Pseudomonas aeruginosa MTCC 741 after 24 hrs by agar streak dilution method; format: functional; details: MTCC 741, 24 h; how it was run: as §3
# [17] = tested on: DU-145; assay: Cytotoxicity against […] human DU145 cells after 48 hrs by SRB assay; format: functional; details: DU-145, 48 h
# How it was run: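 SRB assay in DU-145 cells grown in RPMI 1640 with 10% FBS and 2 mM L-glutamine. Cells were plated and held 24 h before addition of four 10-fold concentrations. After 48 h, cells were TCA-fixed, stained with 0.4% SRB and read at 540 nm. GI50, TGI and LC50 were derived against time-zero and control wells; each value is the mean of three experiments.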
# [18] = tested on: Bacillus cereus; assay: Antibacterial activity against 10^5 CFU/mL Bacillus cereus MTCC 619 after 24 hrs by disc diffusion technique; format: functional; how it was run: as §4
# [19] = tested on: Bacillus cereus; assay: Antibacterial activity against 10^5 CFU/mL Bacillus cereus MTCC 619 after 24 hrs by agar streak dilution method; format: functional; details: MTCC 619, 24 h; how it was run: as §3
# [20] = tested on: Aspergillus niger; assay: Antifungal activity against 10^5 CFU/mL Aspergillus niger MTCC 282 after 48 hrs by disc diffusion technique; format: functional
# [21] = tested on: Pseudomonas aeruginosa; assay: Antibacterial activity against 10^5 CFU/mL Pseudomonas aeruginosa MTCC 741 after 24 hrs by disc diffusion technique; format: functional; how it was run: as §4
# [22] = tested on: Mycobacterium tuberculosis; assay: Antimycobacterial activity against 10^4 to 10^7 CFU/mL Mycobacterium tuberculosis H37Rv after 24 hrs measured after 28 days post-inoculation; format: functional
# How it was run: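 Secondary MIC on Lowenstein-Jensen medium. DMSO dilutions (50, 25, 12.5, 6.25, […]) added to L.J. medium, then inspissated. Tubes incubated at 37 ± 1 °C for 24 h, then streaked with 5×10⁴ H37Rv bacilli per tube. Growth read at 12, 22 and 28 days against drug-free controls. MIC = no colonies or fewer than 20 colonies.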
# [23] = tested on: Staphylococcus aureus; assay: Antibacterial activity against 10^5 CFU/mL Staphylococcus aureus MTCC 96 after 24 hrs by disc diffusion technique; format: functional; how it was run: as §4
# [24] = tested on: Aspergillus fumigatus; assay: Antifungal activity against 10^5 CFU/mL Aspergillus fumigatus MTCC 343 after 48 hrs by disc diffusion technique; format: functional
# [25] = tested on: Shigella flexneri; assay: Antibacterial activity against 10^5 CFU/mL Shigella flexneri MTCC 1457 after 24 hrs by agar streak dilution method; format: functional; details: MTCC 1457, 24 h; how it was run: as §3
# [26] = tested on: Escherichia coli; assay: Antibacterial activity against 10^5 CFU/mL Escherichia coli MTCC 739 after 24 hrs by disc diffusion technique; format: functional; how it was run: as §4
# [27] = tested on: Candida albicans; assay: Antifungal activity against 10^5 CFU/mL Candida albicans MTCC 183 after 48 hrs by disc diffusion technique; format: functional
# [28] = tested on: Aspergillus clavatus; assay: Antifungal activity against 10^5 CFU/mL Aspergillus clavatus MTCC 1323 after 48 hrs by disc diffusion technique; format: functional
# [29] = tested on: Staphylococcus aureus; assay: Antibacterial activity against 10^5 CFU/mL Staphylococcus aureus MTCC 96 after 24 hrs by agar streak dilution method; format: functional; details: MTCC 96, 24 h; how it was run: as §3
# [30] = tested on: Shigella flexneri; assay: Antibacterial activity against 10^5 CFU/mL Shigella flexneri MTCC 1457 after 24 hrs by disc diffusion technique; format: functional; how it was run: as §4
# [31] = tested on: Klebsiella pneumoniae; assay: microbe, parasite or virus in culture; details: MTCC 109, 24 h, read-out: IZ
# [32] = tested on: Escherichia coli; assay: microbe, parasite or virus in culture; details: MTCC 739, 24 h, read-out: IZ
# [33] = tested on: Staphylococcus aureus; assay: Antibacterial activity against 10^5 CFU/mL Staphylococcus aureus MTCC 96 at 100 ug/ml after 24 hrs by disc diffusion technique; details: MTCC 96, 24 h, read-out: IZ
# [34] = tested on: Proteus vulgaris; assay: Antibacterial activity against 10^5 CFU/mL Proteus vulgaris MTCC 1771 at 100 ug/ml after 24 hrs by disc diffusion technique; format: functional; details: MTCC 1771, 24 h, read-out: IZ; how it was run: as §4
# [35] = tested on: Shigella flexneri; assay: Antibacterial activity against 10^5 CFU/mL Shigella flexneri MTCC 1457 at 100 ug/ml after 24 hrs by disc diffusion technique; format: functional; details: MTCC 1457, 24 h, read-out: IZ; how it was run: as §4
# [36] = tested on: Pseudomonas aeruginosa; assay: microbe, parasite or virus in culture; details: MTCC 741, 24 h, read-out: IZ
# [37] = tested on: Salmonella typhi; assay: Antibacterial activity against 10^5 CFU/mL Salmonella typhi MTCC 733 at 100 ug/ml after 24 hrs by disc diffusion technique; format: functional, Salmonella enterica subsp. enterica serovar Typhi; details: Salmonella enterica, MTCC 733, 24 h; read-out: IZ; how it was run: as §1
# [38] = tested on: Bacillus cereus; assay: Antibacterial activity against 10^5 CFU/mL Bacillus cereus MTCC 619 at 100 ug/ml after 24 hrs by disc diffusion technique; format: functional; details: MTCC 619, 24 h, read-out: IZ; how it was run: as §4
smiles,measurement,setting,value
CC(=O)N1CCN(c2ccc(OCC3COC(Cn4ccnc4)(c4ccc(Cl)cc4Cl)O3)cc2)CC1 (configuration not stated) [KETOCONAZOLE],zone of inhibition at 100 µg/mL,[1],33 mm
same,MIC,[2],≤ 1 µg/mL
same,zone of inhibition at 100 µg/mL,[3],31 mm
same,MIC,[4],≤ 3 µg/mL
same,zone of inhibition at 100 µg/mL,[5],29 mm
same,MIC,[6],≤ 1 µg/mL
same,MIC,[7],≤ 1 µg/mL
same,zone of inhibition at 100 µg/mL,[8],30 mm
CC1CC(C)CN(c2nc(Nc3ccc(C#N)c(C(F)(F)F)c3)nc(Oc3ccnc4ccccc34)n2)C1 (configuration not stated),MIC,[9],25 µg/mL
same,MIC,[2],100 µg/mL
same,MIC,[4],50 µg/mL
same,inhibition zone (IZ),[10],27 mm
same,inhibition zone (IZ),[11],23 mm
same,inhibition zone (IZ),[12],27 mm
same,MIC,[13],12.5 µg/mL
same,MIC,[14],6.25 µg/mL
same,MIC,[15],12.5 µg/mL
same,MIC,[16],12.5 µg/mL
same,GI50,[17],27.2 µM
same,LC50 (concentration giving 50% net cell kill relative to time zero),[17],> 100 µM
same,TGI,[17],68 µM
same,inhibition zone (IZ),[18],25 mm
same,MIC,[19],12.5 µg/mL
same,inhibition zone (IZ),[20],23 mm
same,inhibition zone (IZ),[21],24 mm
same,MIC99,[22],3.12 µg/mL
same,inhibition zone (IZ),[23],27 mm
same,MIC,[6],50 µg/mL
same,MIC,[7],25 µg/mL
same,inhibition zone (IZ),[24],25 mm
same,MIC,[25],12.5 µg/mL
same,inhibition zone (IZ),[26],25 mm
same,inhibition zone (IZ),[27],18 mm
same,inhibition zone (IZ),[28],26 mm
same,MIC,[29],6.25 µg/mL
same,inhibition zone (IZ),[30],25 mm
O=C(O)c1cn(C2CC2)c2cc(N3CCNCC3)c(F)cc2c1=O [CIPROFLOXACIN],MIC,[9],≤ 1 µg/mL
same,zone of inhibition at 100 µg/mL,[31],33 mm
same,zone of inhibition at 100 µg/mL,[32],32 mm
same,zone of inhibition at 100 µg/mL,[33],30 mm
same,zone of inhibition at 100 µg/mL,[34],31 mm
same,MIC,[13],≤ 1 µg/mL
same,MIC,[14],≤ 1 µg/mL
same,zone of inhibition at 100 µg/mL,[35],32 mm
same,MIC,[15],≤ 1 µg/mL
same,MIC,[16],≤ 1 µg/mL
same,zone of inhibition at 100 µg/mL,[36],33 mm
same,MIC,[19],≤ 1 µg/mL
same,zone of inhibition at 100 µg/mL,[37],30 mm
same,zone of inhibition at 100 µg/mL,[38],31 mm
same,MIC,[25],≤ 3 µg/mL
same,MIC,[29],≤ 1 µg/mL

# Reference: ChEMBL document CHEMBL1828552, “Synthesis and studies of novel 2-(4-cyano-3-trifluoromethylphenyl amino)-4-(quinoline-4-yloxy)-6-(piperazinyl/piperidinyl)-s-triazines as potential antimicrobial, antimycobacterial and anticancer agents” (2011)
